According to ChEMBL document CHEMBL1154240, “Molecular-targeted antitumor agents. 19. Furospongolide from a marine Lendenfeldia sp. sponge inhibits hypoxia-inducible factor-1 activation in breast tumor cells” (J Nat Prod, 2008):
Active and inactive are the calls of the source. The rule behind the calls is not given here.

Assays:
MDA-MB-231 [1] = assay: Cytotoxicity against human MDA-MB-231 cells under normoxic condition after 48 hrs by natural red method; type: functional, cell-based; settings: MDA-MB-231, 48 h
Summary of the method: (§1)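 Cells plated at 30,000/well in DMEM/F12 with 10% FCS and antibiotics and left overnight, then given compound in serum-free DMEM/F12. After a 30 min pre-exposure, incubation ran 48 h under normoxia (5% CO2/95% air) or hypoxia (1% O2/5% CO2/94% N2). Viability was read by neutral red, expressed as % inhibition, from one experiment in triplicate.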

[2] = target: T1, Hypoxia inducible factors; HIF-1-alpha, HIF-2-alpha (Homo sapiens, UniProt Q16665+Q99814); assay: Inhibition of 1,10-phenanthroline-induced HIF1 activation in human PC3 cells after 16 hrs by pTK-HRE3-luciferase reporter gene assay; type: cell-based; settings: pc-3
Summary of the method: (§2)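 Cells transiently transfected with the pHRE-TK-Luc reporter (HIF-1) or the CMV-driven pGL3-Control plasmid, given compound, then exposed for 16 h to hypoxia (1% O2/5% CO2/94% N2, 37°C) or 10 μM 1,10-phenanthroline. Luciferase read-out: % inhibition = (1 − treated/induced light output) × 100. One experiment in triplicate.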

[3] = target: T1, Hypoxia inducible factors; HIF-1-alpha, HIF-2-alpha; assay: Inhibition of hypoxia-induced HIF1 activation in human PC3 cells after 16 hrs by pTK-HRE3-luciferase reporter gene assay; type: cell-based; settings: pc-3; summary of the method: as §2
PC-3 [4] = assay: Cytotoxicity against human PC3 cells under hypoxic condition after 48 hrs by natural red method; type: functional, cell-based; settings: PC-3, 48 h; summary of the method: as §1
[5] = target: T1, Hypoxia inducible factors; HIF-1-alpha, HIF-2-alpha; assay: Inhibition of 1,10-phenanthroline-induced HIF1 activation in human T47D cells after 16 hrs by pTK-HRE3-luciferase reporter gene assay; type: cell-based; summary of the method: as §2
T47D [6] = assay: Cytotoxicity against human T47D cells under hypoxic condition after 48 hrs by natural red method; type: functional, cell-based; summary of the method: as §1
PC-3 [7] = assay: Cytotoxicity against human PC3 cells under normoxic condition after 48 hrs by natural red method; type: functional, cell-based; settings: PC-3, 48 h; summary of the method: as §1
[8] = target: T1, Hypoxia inducible factors; HIF-1-alpha, HIF-2-alpha; assay: Inhibition of hypoxia-induced HIF1 activation in human T47D cells after 16 hrs by pTK-HRE3-luciferase reporter gene assay; type: cell-based; summary of the method: as §2
MCF7 [9] = assay: Cytotoxicity against human MCF7 cells under hypoxic condition after 48 hrs by natural red method; type: functional, cell-based; settings: MCF7, 48 h; summary of the method: as §1
MCF7 [10] = assay: Cytotoxicity against human MCF7 cells under normoxic condition after 48 hrs by natural red method; type: functional, cell-based; settings: MCF7, 48 h; summary of the method: as §1
MDA-MB-231 [11] = assay: Cytotoxicity against human MDA-MB-231 cells under hypoxic condition after 48 hrs by natural red method; type: functional, cell-based; settings: MDA-MB-231, 48 h; summary of the method: as §1
T47D [12] = assay: Cytotoxicity against human T47D cells under normoxic condition after 48 hrs by natural red method; type: functional, cell-based; summary of the method: as §1
[13] = Selectivity ratio of IC50 for inhibition of hypoxia-induced HIF1 activation in human T47D cells to IC50 for cytotoxicity to human T47D cells; type: toxicity, cell-based; settings: read-out: Ratio IC50
[14] = target: Hypoxia-inducible factor 1-alpha (Homo sapiens) (UniProt Q16665); assay: Inhibition of hypoxia-induced nuclear HIF1alpha in human T47D cells at 10 uM after 4 hrs by Western blot analysis; type: cell-based
T47D [15] = assay: Cytotoxicity against human T47D cells under hypoxic conditions at 30 uM after 48 hrs by natural red method; type: functional; summary of the method: as §1
[16] = target: Aryl hydrocarbon receptor nuclear translocator (Homo sapiens) (UniProt P27540); assay: Inhibition of hypoxia-induced nuclear HIF1beta in human T47D cells at 10 uM after 4 hrs by Western blot analysis; type: cell-based
T47D [17] = assay: Inhibition of 1,10-phenanthroline-induced VEGF secretion in human T47D cells at 30 uM after 16 hrs by ELISA; type: functional, cell-based
Summary of the method: (§3)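 T47D plated at 356,000 cells/well and left overnight at 37°C. Compound added in serum-free DMEM/F12 for 30 min under air, then 16 h under hypoxia (1% O2/5% CO2/94% N2) or with 10 μM 1,10-phenanthroline. Secreted VEGF in conditioned medium was measured by ELISA and normalized to total lysate protein (BCA).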

T47D [18] = assay: Inhibition of cellular respiration in human T47D cells assessed as oxygen consumption at 30 uM; type: functional, cell-based
Summary of the method: (§4)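 Intact T47D cells (5×10^6, equilibrated to 30°C) in 1 mL serum- and antibiotic-free DMEM/F12, with 17.5 mM glucose as substrate, in a Clark-type oxygen electrode. After 15 min baseline, compound in isopropyl alcohol injected at 3 min intervals. Oxygen consumption measured in triplicate; one-way ANOVA with Bonferroni post test.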

T47D [19] = assay: Inhibition of electron transport protein complex 2 in human T47D cells assessed as decrease in oxygen consumption at 30 uM pretreated for 2 hrs before succinate addition by mitochondrial respiration assay; type: cell-based
Summary of the method: (§5)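 T47D cells permeabilized with 30 μM digitonin in Clark-electrode chamber containing buffer of 20 mM HEPES pH 7.3, 120 mM KCl, 2 mM KH2PO4, 2 mM MgCl2, 1 mM EGTA, 0.3% fat-free BSA. Substrates: 5 mM pyruvate + 5 mM malate (complex I), 5 mM succinate (complex II), 5 mM ascorbate + 0.2 mM TMPD (complex IV); rotenone and antimycin A as inhibitors. Oxygen consumption monitored.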

T47D [20] = assay: Inhibition of cellular respiration in human T47D cells assessed as oxygen consumption at 10 uM; type: functional; summary of the method: as §4
[21] = target: Hypoxia-inducible factor 1-alpha (Homo sapiens) (UniProt Q16665); assay: Inhibition of 1,10-phenanthroline-induced nuclear HIF1alpha in human T47D cells at 10 uM after 4 hrs by Western blot analysis; type: cell-based
[22] = target: T1, Hypoxia inducible factors; HIF-1-alpha, HIF-2-alpha; assay: Inhibition of hypoxia-induced HIF1 activation in human T47D cells at 30 uM after 16 hrs by pTK-HRE3-luciferase reporter gene assay; type: cell-based; summary of the method: as §2
T47D [23] = assay: Inhibition of hypoxia-induced VEGF secretion in human T47D cells after 16 hrs by ELISA; type: functional, cell-based; summary of the method: as §3
T47D [24] = assay: Inhibition of electron transport protein complex 3 in human T47D cells assessed as decrease in oxygen consumption at 30 uM pretreated for 2 hrs before succinate addition by mitochondrial respiration assay; type: cell-based; summary of the method: as §5
[25] = Selectivity for inhibition of hypoxia-induced HIF1 activation in human T47D cells over cytotoxicity to human T47D cells; type: toxicity, cell-based
T47D [26] = assay: Inhibition of electron transport protein complex 4 in human T47D cells assessed as decrease in oxygen consumption at 30 uM pretreated for 2 hrs before TMPD/ascorbate addition by mitochondrial respiration assay; type: cell-based; summary of the method: as §5
T47D [27] = assay: Inhibition of electron transport protein complex 1 in human T47D cells assessed as decrease in oxygen consumption at 30 uM pretreated for 2 hrs before malate and pyruvate addition by mitochondrial respiration assay; type: cell-based; summary of the method: as §5

Sequence of Hypoxia-inducible factor 1-alpha (Homo sapiens) (Q16665 whole entry, looked up): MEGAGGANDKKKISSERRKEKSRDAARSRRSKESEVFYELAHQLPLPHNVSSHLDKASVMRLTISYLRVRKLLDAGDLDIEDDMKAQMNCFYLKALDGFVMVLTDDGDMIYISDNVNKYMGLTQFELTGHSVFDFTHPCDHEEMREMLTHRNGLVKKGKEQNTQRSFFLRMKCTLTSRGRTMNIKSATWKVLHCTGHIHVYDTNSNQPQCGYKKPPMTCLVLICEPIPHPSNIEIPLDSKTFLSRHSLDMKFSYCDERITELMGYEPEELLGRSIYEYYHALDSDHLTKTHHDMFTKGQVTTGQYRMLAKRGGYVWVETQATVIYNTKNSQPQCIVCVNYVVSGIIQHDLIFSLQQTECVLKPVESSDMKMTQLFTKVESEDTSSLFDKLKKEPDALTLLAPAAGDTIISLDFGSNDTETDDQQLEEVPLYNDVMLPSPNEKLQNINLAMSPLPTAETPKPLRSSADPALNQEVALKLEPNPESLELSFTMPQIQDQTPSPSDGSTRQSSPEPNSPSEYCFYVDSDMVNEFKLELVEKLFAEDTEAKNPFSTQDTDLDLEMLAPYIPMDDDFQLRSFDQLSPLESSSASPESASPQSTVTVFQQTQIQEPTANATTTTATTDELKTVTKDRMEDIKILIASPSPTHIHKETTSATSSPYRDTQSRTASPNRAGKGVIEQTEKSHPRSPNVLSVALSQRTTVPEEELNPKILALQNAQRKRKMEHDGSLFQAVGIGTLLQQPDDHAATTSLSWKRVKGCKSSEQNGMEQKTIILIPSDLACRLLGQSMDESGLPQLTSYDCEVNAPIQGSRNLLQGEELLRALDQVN
Sequence of Aryl hydrocarbon receptor nuclear translocator (Homo sapiens) (P27540 whole entry): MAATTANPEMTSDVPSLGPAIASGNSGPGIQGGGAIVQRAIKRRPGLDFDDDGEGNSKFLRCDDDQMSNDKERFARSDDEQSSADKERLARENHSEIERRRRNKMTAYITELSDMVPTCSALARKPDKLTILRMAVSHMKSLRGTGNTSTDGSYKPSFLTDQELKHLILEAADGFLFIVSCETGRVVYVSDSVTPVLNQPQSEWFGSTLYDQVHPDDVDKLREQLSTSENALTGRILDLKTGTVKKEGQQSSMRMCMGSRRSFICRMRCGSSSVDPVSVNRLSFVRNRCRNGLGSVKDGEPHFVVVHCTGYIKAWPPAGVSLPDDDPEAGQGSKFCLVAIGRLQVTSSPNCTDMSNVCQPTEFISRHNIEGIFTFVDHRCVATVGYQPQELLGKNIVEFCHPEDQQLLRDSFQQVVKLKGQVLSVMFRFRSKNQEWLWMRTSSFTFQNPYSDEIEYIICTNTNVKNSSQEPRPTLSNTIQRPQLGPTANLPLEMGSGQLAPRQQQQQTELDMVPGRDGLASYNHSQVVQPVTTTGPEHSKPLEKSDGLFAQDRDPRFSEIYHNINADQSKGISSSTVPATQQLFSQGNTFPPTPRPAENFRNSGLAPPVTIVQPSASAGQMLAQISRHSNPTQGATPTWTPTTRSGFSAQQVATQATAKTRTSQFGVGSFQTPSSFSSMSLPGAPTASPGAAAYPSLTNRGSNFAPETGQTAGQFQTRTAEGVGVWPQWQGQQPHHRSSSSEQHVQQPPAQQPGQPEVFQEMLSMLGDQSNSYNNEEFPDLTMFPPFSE

IC50 [2] [µM]	IC50 [3] [µM]	IC50 [5] [µM]	IC50 [8] [µM]	SMILES	IC50 (MDA-MB-231 [1]) [µM]	IC50 (PC-3 [4]) [µM]	IC50 (T47D [6]) [µM]	IC50 (PC-3 [7]) [µM]	IC50 (MCF7 [9]) [µM]	IC50 (MCF7 [10]) [µM]	IC50 (MDA-MB-231 [11]) [µM]	IC50 (T47D [12]) [µM]	other results
1	0.9	0.2	0.5	CC(=O)C1=CC[C@H]2[C@]3(C)CC[C@H]4C(C)(C)CCC[C@]4(CO)[C@H]3CC(=O)[C@]2(C)[C@H]1C=O	0.3	1.1	1.8	0.8	0.6	0.6	0.3	1.2	–
0.8	0.5	0.2	0.4	CC(=O)C1=CC[C@H]2[C@]3(C)CC[C@H]4C(C)(C)CCC[C@]4(CO)[C@H]3C[C@H](O)[C@]2(C)[C@H]1C=O	–	0.9	1.6	–	0.7	–	–	1	selectivity ratio [13]: 3
9	7.7	1	2.7	COC(=O)[C@]12CCCC(C)(C)[C@@H]1CC[C@@]1(C)[C@@H]3CC=C(C(C)=O)[C@H](C=O)[C@@]3(C)C(=O)C[C@@H]12	1.9	10.2	10.8	6.4	6.8	6.1	2	5.5	–
> 30	> 30	10.9	2.9	C/C(=C\CCc1ccoc1)CC/C=C(\C)CCCC1=CC(=O)OC1 [FUROSPONGOLIDE]	> 30	> 30	> 30	> 30	> 30	29	> 30	14	inhibition [14]: Active; inhibition at 30 µM (T47D [15]): 26%; inhibition [16]: Active; inhibition (T47D [17]): inactive; inhibition (T47D [18]): Active; Activity (T47D [19]): inactive; inhibition at 10 µM (T47D [20]): 38%; inhibition [21]: inactive; inhibition [22]: 97%; inhibition (T47D [23]): Dose-dependent effect; Activity (T47D [24]): inactive; selectivity ratio [25]: > 10; Activity (T47D [26]): inactive; Activity (T47D [27]): Active
